Results of several laboratories.
Lines come from different studies, so protocols differ.

`CC(C)n1c(C2CCNCC2)nc2c([N+](=O)[O-])c(Br)c(Br)cc21` gave an AUC(0-t) of 0.952 µg·h/mL (human, plasma; oral, 100 mg, patients).
With `CNC(=O)c1cc(Oc2ccc(NC(=O)Nc3ccc(Cl)c(C(F)(F)F)c3)cc2)ccn1` the viability was 86.2% (WISH; cell growth or viability, MTT; 3.125 µM, 24 h).
`O=C(O)COc1cccc(-c2nc(Nc3ccc4[nH]ncc4c3)c3ccccc3n2)c1` has an IC50 of 15.9 µM (Organic anion transporter 3 (SLC22A8, Homo sapiens, UniProt Q8TCC7); transporter uptake, inhibitor, radiometric).
The viability of `CC(C)C[C@H](NC(=O)[C@H](Cc1ccccc1)NC(=O)c1cnccn1)B(O)O` is reported as 102% (CHP-212; cell growth or viability, SRB; 4.572 nM).
With `COc1ccc2c(c1)CN(C(=O)CCN1CCC(Cc3ccccc3)CC1)CC[S@@+]2[O-]` the AUC(0-t) was 0.0452 µg·h/mL (male human, plasma; intravenous, 0.01 mg/kg, healthy volunteers).
`CC(=O)N(C)[C@H]1CCN(C(=O)c2cnc3c(c2)C[C@](C)(c2ccc(F)cc2)N3)C1` has an AUC(0-t) of 3.63 µM·h (male human, plasma; oral, 30 mg, multiple doses, once daily, steady state).
`CC(=O)O[C@H]1C(=O)[C@@]2(C)[C@H]([C@H](OC(=O)c3ccccc3)[C@]3(O)C[C@H](OC(=O)[C@H](O)[C@@H](NC(=O)c4ccccc4)c4ccccc4)C(C)=C1C3(C)C)[C@]1(OC(C)=O)CO[C@@H]1C[C@@H]2O` gave a viability of 89.8% (CHP-212; cell growth or viability, SRB; 1.524 nM).
For `NCc1cc2c(cc1F)C(=O)N(C1CCC(=O)NC1=O)C2` (stereo not shown), the concentration was 1.07 ng/mL (male cynomolgus monkey, plasma; oral, 0.3 mg/kg, 2 h).
`O=C(COc1ccc(Cl)cc1)NC12CC(c3nnc([C@H]4C[C@@H](OC(F)(F)F)C4)o3)(C1)C2` gave an AUC of 296 µM·h (human, plasma; oral, 260 mg, multiple doses, once daily, steady state, healthy volunteers).
`COc1ccc(F)cc1C(=O)NCc1ccc(-c2nn([C@@H](C)C(F)(F)F)c(N)c2C(N)=O)cc1` gave an AUC(0-inf) of 105 µg·h/mL (male human, plasma; oral, 200 mg, single dose).
